# From PubChem BioAssay
# An excerpt weighted towards active compounds, which were near 5.5% of everything screened.
# RAM inhibit = blocks the yeast RAM network | S. cerevisiae dse1pr::URA3 reporter, 5-FOA growth OD615, 2 d; analog-sensitive cbk1-as2 kinase mutant strain | inhibition, % at 50 µM | 190,000 compounds, 1.8% hits | AID 868;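 active = inhibition above a set limit, 3 SD over mean compound inhibition, cut at about 8.4% in these data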;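 note: inhibition rescues growth on 5-FOA so higher OD means more RAM inhibition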
# KCC2 mod = KCC2 (human) Cl- transport modulation; Q9H2X9; KCC2 cells, thallium flux FluoZin-2 fluorescence; B-score of Tl+ flux slope (higher = more flux/activation; lower = inhibition) at 10 µM; 190,000 compounds, 2.2% hits; AID 1456;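 active = thallium flux slope and its plate-corrected score both differing from the plate sample mean at a set confidence after two filtering rounds, in either direction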;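 note: slope of fluorescence scaled to starting intensity during 10 to 20 s after thallium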
# Target sequence (Q9H2X9 whole entry, looked up): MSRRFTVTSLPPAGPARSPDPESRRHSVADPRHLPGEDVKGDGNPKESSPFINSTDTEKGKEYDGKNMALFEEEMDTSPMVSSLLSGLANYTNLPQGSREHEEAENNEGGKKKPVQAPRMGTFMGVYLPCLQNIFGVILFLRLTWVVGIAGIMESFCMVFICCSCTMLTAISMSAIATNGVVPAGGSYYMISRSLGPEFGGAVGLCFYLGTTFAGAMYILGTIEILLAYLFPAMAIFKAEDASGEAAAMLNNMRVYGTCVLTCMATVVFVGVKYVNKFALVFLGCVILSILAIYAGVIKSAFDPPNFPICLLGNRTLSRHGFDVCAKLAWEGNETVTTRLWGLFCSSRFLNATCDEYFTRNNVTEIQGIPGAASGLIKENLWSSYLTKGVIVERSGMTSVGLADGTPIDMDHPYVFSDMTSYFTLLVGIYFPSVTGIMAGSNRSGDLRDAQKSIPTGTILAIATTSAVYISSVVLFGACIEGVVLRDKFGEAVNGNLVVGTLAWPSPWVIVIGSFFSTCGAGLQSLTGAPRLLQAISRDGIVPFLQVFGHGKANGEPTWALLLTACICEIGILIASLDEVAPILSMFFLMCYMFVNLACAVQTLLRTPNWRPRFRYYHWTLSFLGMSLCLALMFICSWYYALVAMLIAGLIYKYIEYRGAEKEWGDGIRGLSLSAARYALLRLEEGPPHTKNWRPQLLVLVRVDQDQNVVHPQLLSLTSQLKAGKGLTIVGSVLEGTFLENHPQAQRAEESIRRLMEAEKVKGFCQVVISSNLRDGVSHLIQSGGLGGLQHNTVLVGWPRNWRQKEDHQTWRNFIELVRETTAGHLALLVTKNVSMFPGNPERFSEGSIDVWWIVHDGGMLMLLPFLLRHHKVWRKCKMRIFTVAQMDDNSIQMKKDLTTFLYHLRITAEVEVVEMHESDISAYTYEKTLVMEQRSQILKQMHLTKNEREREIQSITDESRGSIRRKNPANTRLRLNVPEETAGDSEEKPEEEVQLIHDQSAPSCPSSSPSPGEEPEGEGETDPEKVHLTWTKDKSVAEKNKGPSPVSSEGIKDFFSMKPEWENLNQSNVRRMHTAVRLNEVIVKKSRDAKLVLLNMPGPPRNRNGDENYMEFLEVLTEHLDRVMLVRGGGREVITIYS
# Yeast life ext = yeast lifespan extension. inhibition of the nicotinamide effect, % at 10 µM. 130,000 compounds, 0.68% hits. S. cerevisiae growth with nicotinamide, OD615; deaD strain in restrictive glucose medium;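 active = inhibition above a set limit, placed 3 SD over the median of all compounds, cut at about 26% in these data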
#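 System: DeaD-strain S. cerevisiae / Buffer or medium: CSMM-D, restrictive glucose (dextrose) synthetic minimal medium / Probe or stimulus: nicotinamide, 1.5 mM, co-present with compound / Compound: one concentration, 10 µM, DMSO 0.25% / Incubation: 48 h compound exposure at 30 °C, humidified / Technique: optical density (absorbance) at 615 nm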
# Yeast growth inh = chemicals that inhibit yeast BB579 growth in restrictive medium (lifespan-shortening candidates) | S. cerevisiae BB579 growth, OD615, 48 h | inhibition, % at 10 µM | 140,000 compounds, 0.51% hits;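 active = inhibition above a set limit, 3 SD over the mean compound inhibition, cut at about 44% in these data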
#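 Test system: DeaD yeast strain BB579 / Buffer or medium: restrictive glucose-based CSMM-D medium / Doses: single 10 µM dose / Schedule: 4 h cell preincubation, 48 h compound exposure, 30 °C humidified / Technique: culture absorbance at 615 nm / Controls: amphotericin B positive control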
# WT yeast gro inh = growth inhibition of WT yeast, mitochondrial fusion screen; mitochondrial fusion phenotypic screen, WT strain; 190,000 compounds, 2.1% hits; inhibition, % at 10 µM; AID 1362; in the data active = inhibition above about 58%; tested in S. cerevisiae
# Hits are given with their value; n = inactive; x = no result given.
SMILES,RAM inhibit,KCC2 mod,Yeast life ext,Yeast growth inh,WT yeast gro inh
O=C(Nc1ccccc1)C1=C[C@H](c2csc3ccccc23)C[C@H](OCCCCO)O1,11,n,x,x,n
CCOC(=O)C(C)(C)N(Cc1ccc(Cl)cc1)S(=O)(=O)c1ccc(Cl)c([N+](=O)[O-])c1,9.4,n,n,n,n
Cc1ccc(Cl)cc1N(Cc1ccc(C(=O)NCc2cccnc2)cc1)S(=O)(=O)c1ccccc1,n,x,n,n,n
Cc1ccc(NC(=S)NC(=O)c2ccc(-c3ccc(Cl)cc3)o2)c(O)c1,10,n,n,n,n
Cc1ccc(NC(=S)Nc2cccc3cnccc23)c(C)c1,n,n,x,x,69
O=C(CSc1ccc(Cl)cc1)Nc1ccccc1Oc1ccccc1,n,n,n,n,n
Cc1ccc(C(=O)NCC(=O)OC(C)C(=O)NCCC2=CCCCC2)cc1C (configuration not stated),n,n,n,n,n
O=C(NCc1ccccc1)C1=C[C@@H](c2ccc(Br)cc2)C[C@@H](OCc2ccc(CO)cc2)O1,8.8,n,x,x,n
Cc1ccc(C)c(SCC(=O)Nc2cccnc2Cl)c1,n,n,x,x,n
CC1=NNC(=O)/C1=C\c1cn(-c2ccccc2)nc1-c1ccc(F)cc1,n,n,x,x,90
Cc1c(C(=O)O)cccc1-c1ccc(/C=N/Nc2ccc(Br)cc2)o1,n,n,n,44,n
CCCOC(=O)c1c(NC(=O)C2C3C=CC(C3)C2C(=O)O)sc2c1CCC(C)C2 (configuration not stated),n,-3.1,x,x,n
CCc1ccc(S(=O)(=O)NCCc2csc(-c3ccccc3)n2)s1,8.5,n,n,n,n
CCCNC(=S)N(Cc1ccccc1)Cc1nc2ccccc2c(=O)[nH]1,n,n,n,n,n
CCOc1ccc(NC(=O)c2cn(-c3ccc(OCC)cc3)c(=O)c3cc(OC)c(OC)cc23)cc1,n,n,n,n,n
O=S(=O)(Nc1ccccn1)c1cnc(Cl)c(Br)c1,n,n,n,n,n
CC1CCCCN1CCCn1c(=S)[nH]c2ccccc2c1=O (configuration not stated),n,x,n,n,n
CCOCc1c(C(=O)OCC(=O)Nc2ccc(C)c(S(=O)(=O)N(C)C)c2)oc2ccccc12,8.7,n,n,n,n
Cc1ccc(C(=O)Nc2nnc(-c3ccncc3)o2)cc1,n,n,x,x,n
C#CCNC(=O)C1=C[C@H](c2coc3ccccc3c2=O)[C@@H](CCCO)[C@H](OCC)O1,n,n,x,x,n
O=C(COC(=O)CNC(=O)c1sc2ccccc2c1Cl)Nc1cc(Cl)cc(Cl)c1,n,n,x,x,n
CCCCNc1c(N)n(CC(C)C)c(=O)[nH]c1=O,n,n,x,x,n
COc1ccc(-n2nc(C(=O)NCc3ccco3)c3c4ccccc4n(C)c3c2=O)cc1Cl,9.8,n,n,n,n
Cc1[nH]n(-c2ncc(-c3ccc(Cl)cc3)s2)c(=O)c1C(c1ccc(Cl)cc1)C(C#N)C#N (configuration not stated),8.6,n,n,n,n
O=C(O)Cc1ccc(C(=O)c2ccc(Cl)cc2Cl)s1,n,n,x,x,n
SMILES,RAM inhibit,KCC2 mod,Yeast life ext,Yeast growth inh,WT yeast gro inh
COc1ccc2c(c1OC)C(=O)N1N=C(c3ccc(Cl)cc3)CC21 (configuration not stated),n,n,n,n,n
CCc1ccccc1NC(=S)NCCSc1ccc(Cl)cc1,10,n,x,x,81
CCOC(=O)C/C(C)=N/NC(=O)Nc1ccccc1,n,n,31,n,n
O=C(Nc1ccc(F)cc1)C1CCCO1 (configuration not stated),n,n,x,x,n
CCOC(=O)c1[nH]c2ccc(OCC)cc2c1NC(=O)CN1CCC2(CC1)OCCO2,n,n,57,n,n
O=C(Nc1ccc(Cl)cc1)N1CCN(c2ccc3nnc(-c4ccc(F)cc4)n3n2)CC1,n,n,n,n,80
Clc1ccc(-c2nc(N3CCCCC3)nc3ccccc23)cc1,n,n,x,n,59
O=C(N/N=C/c1c[nH]c2ccccc12)c1sc2ccccc2c1Cl,n,n,n,n,n
CCn1c(=O)c2ccccc2n2c(SCC(=O)N3CCCc4ccccc43)nnc12,n,n,39,n,n
COc1ccc(CCN2C(=O)NC(NC(=O)CCc3ccccc3)(C(F)(F)F)C2=O)cc1OC (configuration not stated),n,n,n,n,n
O=C(Cc1ccccc1)NCc1ccc2c(c1)OCO2,n,x,n,n,n
Cc1cccc(-c2noc(-c3cc4ccccc4oc3=O)n2)c1,n,n,n,n,n
O=C(Oc1coc(CSc2ncccn2)cc1=O)c1ccc(Br)o1,n,n,38,n,n
CCOC(=O)c1c(C)n(C)c2ccc(OCC(O)CN3CCN(C)CC3)cc12 (configuration not stated),n,x,n,n,n
CCOc1ccc(C(=O)C(CCC(CN(C)C)C(=O)c2ccc(OCC)cc2)CN(C)C)cc1 (configuration not stated),n,n,n,n,64
O=C(O)c1ccc(Sc2nnc3ccccn23)c([N+](=O)[O-])c1,x,n,x,x,x
CN(CCC#N)C(=O)CSc1ncnc2sc(-c3ccccc3)cc12,n,n,n,n,n
CC(=O)C(C(C)=O)c1c(Cl)c(O)c(O)c2c(C(=O)c3ccccc3)coc12,n,-5.3,37,n,n
CC(=O)NC(CCS(C)(=O)=O)C(=O)Nc1ccc2c(c1)OCO2 (configuration not stated),n,n,n,44,n
O=C(NC(=S)Nc1ccc(Cl)cn1)C(c1ccccc1)c1ccccc1,n,x,n,n,72
Nc1[nH]n2c(=O)c3c(nc2c1N=Nc1ccccc1)CCCC3,n,n,n,n,80
OC(COc1ccccc1)Cn1c2ccccc2c2ccccc21 (configuration not stated),n,n,n,n,80
Cc1c(Cc2ccccc2)sc(NC(=O)Cc2ccccc2)c1C(N)=O,x,n,x,x,x
C=C(C)Cn1c(-c2ccncc2)n[nH]c1=S,n,n,x,x,n
Cc1nnc2n(CCc3ccccc3)c(=O)c3c4c(sc3n12)CCCC4,x,n,x,x,x
SMILES,RAM inhibit,KCC2 mod,Yeast life ext,Yeast growth inh,WT yeast gro inh
CCn1c(=N)n(CC(=O)c2cccc([N+](=O)[O-])c2)c2ccccc21,n,n,n,n,n
COc1ccccc1N(C)S(=O)(=O)c1ccc(Cl)c(C(=O)OCc2c(C)noc2C)c1,11,n,x,x,n
OC(CNCc1ccccc1)Cn1ccc2ccccc21 (configuration not stated),n,n,n,n,n
CCCCCSc1nc2c(c(=O)[nH]c(=O)n2C)n1C,n,n,58,n,n
Cc1cccc(OCCCN2CCCCCC2)c1,n,n,n,n,n
O=S(=O)(c1cccs1)N1CCN(Cc2nc3ccccc3s2)CC1,n,n,n,n,n
Cc1ccc(Cl)cc1NC(=S)NCCCSC1CCCCC1,n,n,x,x,86
